How the values were obtained:
[1] = Drug uptake in CHOK1 cells expressing human PEPT1 at pH 6 by HPLC coupled with radiodetection analysis; assay type: ADME, cell-based, Cricetulus griseus; settings: chinese hamster, cho-k1, pH 6
Summary of the method: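 Accumulation of [14C]oseltamivir or its carboxylate in CHO-PEPT1 versus CHO-K1 cells. Conditions varied: KH buffer (with MES) or Hanks' balanced salt solution, pH 5 or 6 readjusted after substrate addition, 30 s to 15 min at 37°C. Uptake was quenched with ice-cold PBS-BSA, followed by Triton X-100 lysis, scintillation counting, and BCA protein normalization. HPLC-radiodetection checked ester stability.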

[2] = Terminal half life in healthy human at 150 mg, po administered as single dose by HPLC-tandem mass spectrometry under fed conditions; assay type: ADME, organism-based; settings: in vivo, read-out: beta t1/2 (converted)
Summary of the method: (§1)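 Open-label crossover food-effect study in 18 healthy volunteers (9 male, 9 female, mean age 26). Each received a single 150 mg oral dose of the marketed formulation, once fasting from midnight and once after a high-fat, high-calorie breakfast, separated by a 7–10 day washout. Plasma and urine were collected over 0–72 h and assayed by HPLC-MS/MS for oseltamivir and carboxylate.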

[3] = Tmax in adult fed Sprague-Dawley rat at 30 mg/kg, po administered as solution in bovine milk by HPLC-tandem mass spectrometry; assay type: ADME, organism-based; design: dose 30 mg/kg, route oral; settings: in vivo
Summary of the method: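 Cannulated adult male Sprague-Dawley rats with chow ad libitum, 3 per vehicle, were given oral 30 mg/kg (10 ml/kg). Plasma analysis was by HPLC-MS/MS, with Tmax taken graphically from concentration-time profiles.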

[4] = AUC(0 to 6 hrs) in adult fasted Sprague-Dawley rat at 30 mg/kg, po administered as 125 mM aqueous Gly-Sar solution by HPLC-tandem mass spectrometry; assay type: ADME, organism-based; design: time < 6 hr, dose 30 mg/kg, route oral; settings: plasma
Summary of the method: (§2)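 Adult male Sprague-Dawley rats (243-283 g), jugular-cannulated, fasted from 6 h before dosing through the 6-h study. Given 30 mg/kg orally (free base) at 10 ml/kg, n=3/group. Blood sampled at 0.25-6 h into K2EDTA with dichlorvos esterase inhibitor. Plasma assayed by LC-MS/MS (0.1-500 μg/l). Noncompartmental analysis: linear-trapezoid AUC; infinity extrapolation via log-linear terminal λz.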

[5] = Cmax in adult fasted Sprague-Dawley rat at 30 mg/kg, po administered as water solution by HPLC-tandem mass spectrometry; assay type: ADME, organism-based; design: dose 30 mg/kg, route oral; settings: in vivo
Summary of the method: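 Adult cannulated Sprague-Dawley rats, fasted (from 6 h predose) or fed, dosed orally at 30 mg/kg (10 ml/kg), 3 per group. Serial jugular plasma with dichlorvos stabilisation, measured by LC-MS/MS. Cmax read graphically from the concentration-time profile.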

[6] = AUC(0 to infinity) in adult fasted Sprague-Dawley rat at 30 mg/kg, po administered as solution in bovine milk by HPLC-tandem mass spectrometry; assay type: ADME, organism-based; design: time infinity, dose 30 mg/kg, route oral; settings: in vivo; summary of the method: as §2
[7] = AUC(0 to 5 hrs) in juvenile breast-fed Sprague-Dawley rat at 30 mg/kg, po administered as water solution by HPLC-tandem mass spectrometry; assay type: ADME, organism-based; design: time < 5 hr, dose 30 mg/kg, route oral; settings: plasma
Summary of the method: (§3)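 7-day-old Sprague-Dawley pups (9.7-18.9 g, both sexes), 15 per group. Given 30 mg/kg by oral gavage (10 ml/kg); breast-fed pups stayed with dams, fasted pups were removed 8 h before dosing. Blood taken by cardiac puncture under isoflurane at 0.25, 0.5, 1, 2 and 5 h, n=3 per time point (composite design). Dichlorvos-treated plasma assayed by LC-MS/MS; AUC0-5h by noncompartmental analysis.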

[8] = Drug uptake in CHOK1 cells expressing human PEPT1 at 5 to 100 uM after 10 mins by HPLC coupled with radiodetection analysis; assay type: ADME, cell-based, Cricetulus griseus; settings: chinese hamster, cho-k1, 10 min
[9] = AUC(0 to 24 hrs) in adult fed Sprague-Dawley rat at 30 mg/kg, po administered as solution in bovine milk by HPLC-tandem mass spectrometry; assay type: ADME, organism-based; design: time < 24 hr, dose 30 mg/kg, route oral; settings: in vivo
Summary of the method: (§4)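 Sprague-Dawley males, 7-8 weeks, 243-283 g, jugular-cannulated, 3 days' recovery; fed (chow ad libitum). Single oral dose of 30 mg/kg (free base) at 10 ml/kg; 3 rats/group. Jugular blood taken at 0.25-24 h into K2EDTA with dichlorvos, kept on ice. Plasma analysed by validated LC-MS/MS (0.1-500 μg/l). Noncompartmental analysis; AUC by linear trapezoid, AUC0-∞ extrapolated using λz.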

[10] = Tmax in healthy human at 150 mg, po administered as single dose by HPLC-tandem mass spectrometry under fed conditions; assay type: ADME, organism-based; settings: in vivo; summary of the method: as §1
[11] = target: T1, Solute carrier family 15 member 1 (Homo sapiens, UniProt P46059); test: Inhibition of human PEPT1 expressed in CHOK1 cells assessed as Gly-Sar uptake at 0.3 to 10 mM after 10 mins by HPLC coupled with radiodetection analysis; assay type: cell-based; settings: cho-k1, 10 min, 10000 µM
T1 sequence (P46059 whole entry): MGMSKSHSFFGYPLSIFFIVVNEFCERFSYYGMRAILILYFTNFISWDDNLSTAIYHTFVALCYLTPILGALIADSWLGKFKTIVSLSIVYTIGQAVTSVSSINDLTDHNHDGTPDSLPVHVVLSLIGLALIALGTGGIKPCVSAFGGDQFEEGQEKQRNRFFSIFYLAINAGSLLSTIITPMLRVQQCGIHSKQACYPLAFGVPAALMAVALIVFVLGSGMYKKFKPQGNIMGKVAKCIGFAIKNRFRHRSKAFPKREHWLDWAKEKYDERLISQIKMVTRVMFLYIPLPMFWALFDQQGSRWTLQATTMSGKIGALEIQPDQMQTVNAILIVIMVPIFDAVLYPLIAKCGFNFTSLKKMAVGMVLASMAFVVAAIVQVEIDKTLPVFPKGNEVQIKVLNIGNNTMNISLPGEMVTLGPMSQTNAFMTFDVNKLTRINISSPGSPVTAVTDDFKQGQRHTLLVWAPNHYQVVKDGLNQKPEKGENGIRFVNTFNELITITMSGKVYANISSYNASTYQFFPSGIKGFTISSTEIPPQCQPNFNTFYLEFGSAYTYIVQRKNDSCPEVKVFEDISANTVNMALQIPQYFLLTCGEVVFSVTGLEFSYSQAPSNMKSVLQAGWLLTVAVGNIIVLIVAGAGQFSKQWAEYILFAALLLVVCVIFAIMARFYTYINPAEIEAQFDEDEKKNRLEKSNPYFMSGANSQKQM
Summary of the method: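 Competition assay in CHO-PEPT1 cells: 2 µM [3H]Gly-Sar with oseltamivir or oseltamivir carboxylate at 0.3–10 mM, 10 min at 37°C, pH 6, KH/MES buffer. Tyr-Phe 0.5 mM served as positive control. Intracellular radioactivity was measured per mg protein. Three independent experiments.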

[12] = Drug excretion in healthy human urine assessed as unchanged drug level at 150 mg, po administered as single dose by HPLC-tandem mass spectrometry under fasting conditions; assay type: ADME, organism-based; settings: read-out: Drug excretion
Summary of the method: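 Open-label crossover in 18 healthy volunteers (9 male, 9 female, mean age 26). Each received marketed oseltamivir 150 mg orally, once fasted from midnight and once after a high-fat, high-calorie breakfast, with a 7-10 day washout. Plasma and urine collected over 0-72 h and analysed by HPLC-MS/MS. AUC and Cmax compared after log transformation.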

[13] = AUC(0 to 6 hrs) in adult fed Sprague-Dawley rat at 30 mg/kg, po administered as solution in bovine milk by HPLC-tandem mass spectrometry; assay type: ADME, organism-based; design: time < 6 hr, dose 30 mg/kg, route oral; settings: in vivo; summary of the method: as §4
[14] = AUC(0 to 5 hrs) in juvenile fasted Sprague-Dawley rat at 30 mg/kg, po administered as water solution by HPLC-tandem mass spectrometry; assay type: ADME, organism-based; design: time < 5 hr, dose 30 mg/kg, route oral; settings: plasma; summary of the method: as §3

Drug uptake [1] | half-life [2] [h] | Tmax [3] [h] | AUC(0-t) at 6 h [4] [ng·h/mL] | Cmax [5] [ng/mL] | AUC(0-inf) [6] [ng·h/mL] | AUC(0-t) at 5 h [7] [ng·h/mL] | Drug uptake [8] | AUC(0-t) at 24 h [9] [ng·h/mL] | Tmax [10] [h] | inhibition (INH) [11] | dose excreted [12] [%] | AUC(0-t) at 6 h [13] [ng·h/mL] | AUC(0-t) at 5 h [14] [ng·h/mL] | Compound
Active | 8.2 | 0.75 | 8350 | 2290 | 6300 | 5070 | Active | 6330 | 5.42 | Not Active | 58.5 | 4510 | 12100 | CCC(CC)O[C@@H]1C=C(C(=O)O)C[C@H](N)[C@H]1NC(C)=O [OSELTAMIVIR CARBOXYLATE]
Active | 2.15 | 0.41 | 3780 | 1690 | 3060 | 20300 | Active | 2800 | 2.06 | Not Active | 3.09 | 2510 | 29500 | CCOC(=O)C1=C[C@@H](OC(CC)CC)[C@H](NC(C)=O)[C@@H](N)C1 [OSELTAMIVIR]

Reference: ChEMBL document CHEMBL3526035, “Role of the intestinal peptide transporter PEPT1 in oseltamivir absorption: in vitro and in vivo studies” (Drug Metab Dispos, 2012)
